Results taken from ChEMBL document CHEMBL4043132, “3-O-Substituted-3',4',5'-trimethoxyflavonols: Synthesis and cell-based evaluation as anti-prostate cancer agents” (Bioorg Med Chem, 2017).

Assays:
PC-3 [1] = test: Antiproliferative activity against human PC3 cells after 3 days by WST-1 assay; type: functional, cell-based; conditions: PC-3, 72 h
Outline: (§1)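 Cells from ATCC; PC-3 and LNCaP grown in RPMI-1640 and DU145 in EMEM, each with 10% FBS and 1% penicillin/streptomycin, 37 °C, 5% CO2. Seeded 3,200 cells/well and exposed for 3 days to at least five doses, with DMSO as vehicle control. WST-1 reagent added for 3 h at 37 °C, absorbance read at 430 nm. IC50 taken from a linear inhibition plot; mean ± SD of three independent experiments.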

DU-145 = test: Antiproliferative activity against human DU145 cells after 3 days by WST-1 assay; type: functional, cell-based; conditions: DU-145, 72 h; outline: as §1
LNCaP = test: Antiproliferative activity against human LNCAP cells after 3 days by WST-1 assay; type: functional, cell-based; conditions: 72 h; outline: as §1
PWR-1E = test: Antiproliferative activity against human PWR-1E cells after 3 days by WST-1 assay; type: cell-based; conditions: 72 h
Outline: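 PWR-1E benign prostate epithelial cells grown in keratinocyte serum-free medium with bovine pituitary extract and recombinant human EGF. Seeded 3,200 cells/well and treated for 3 days at 37 °C, with DMSO as vehicle control. WST-1 reagent added for 3 h, absorbance read at 430 nm. IC50 from a linear inhibition plot over at least five doses; mean ± SD, n = 3.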

PC-3 [2] = test: Cell cycle arrest in human PC3 cells assessed as accumulation at G0/G1 phase at 10 uM after 16 hrs by propidium iodide staining-based flow cytometry (reference value: 34.1%); type: functional
PC-3 [3] = test: Cell cycle arrest in human PC3 cells assessed as accumulation at G0/G1 phase at 20 uM after 16 hrs by propidium iodide staining-based flow cytometry (reference value: 34.1%); type: functional
PC-3 [4] = test: Cell cycle arrest in human PC3 cells assessed as accumulation at G0/G1 phase at 10 uM after 24 hrs by propidium iodide staining-based flow cytometry (reference value: 37.5%); type: functional
PC-3 [5] = test: Cell cycle arrest in human PC3 cells assessed as accumulation at G0/G1 phase at 20 uM after 24 hrs by propidium iodide staining-based flow cytometry (reference value: 37.5%); type: functional
PC-3 [6] = test: Cell cycle arrest in human PC3 cells assessed as accumulation at S phase at 10 uM after 16 hrs by propidium iodide staining-based flow cytometry (reference value: 9.9%); type: functional
PC-3 [7] = test: Cell cycle arrest in human PC3 cells assessed as accumulation at S phase at 20 uM after 16 hrs by propidium iodide staining-based flow cytometry (reference value: 9.9%); type: functional
PC-3 [8] = test: Cell cycle arrest in human PC3 cells assessed as accumulation at S phase at 10 uM after 24 hrs by propidium iodide staining-based flow cytometry (reference value: 8.0%); type: functional
PC-3 [9] = test: Cell cycle arrest in human PC3 cells assessed as accumulation at S phase at 20 uM after 24 hrs by propidium iodide staining-based flow cytometry (reference value: 8.0%); type: functional
PC-3 [10] = test: Cell cycle arrest in human PC3 cells assessed as accumulation at G2/M phase at 10 uM after 16 hrs by propidium iodide staining-based flow cytometry (reference value: 32.3%); type: functional
PC-3 [11] = test: Cell cycle arrest in human PC3 cells assessed as accumulation at G2/M phase at 20 uM after 16 hrs by propidium iodide staining-based flow cytometry (reference value: 32.3%); type: functional
PC-3 [12] = test: Cell cycle arrest in human PC3 cells assessed as accumulation at G2/M phase at 10 uM after 24 hrs by propidium iodide staining-based flow cytometry (reference value: 27.8%); type: functional
PC-3 [13] = test: Cell cycle arrest in human PC3 cells assessed as accumulation at G2/M phase at 20 uM after 24 hrs by propidium iodide staining-based flow cytometry (reference value: 27.8%); type: functional
PC-3 [14] = test: Induction of apoptosis in human PC3 cells assessed as viable cells at 1 uM after 16 hrs by F2N12S and CYTOX AADvanced double staining-based flow cytometric analysis (reference value: 95%); type: functional; conditions: PC-3, 16 h, read-out: Activity
PC-3 [15] = test: Induction of apoptosis in human PC3 cells assessed as apoptotic cells at 1 uM after 16 hrs by F2N12S and CYTOX AADvanced double staining-based flow cytometric analysis (reference value: 2 to 3%); type: functional
PC-3 [16] = test: Induction of apoptosis in human PC3 cells assessed as necrotic cells at 1 uM after 16 hrs by F2N12S and CYTOX AADvanced double staining-based flow cytometric analysis (reference value: 2 to 3%); type: functional
PC-3 [17] = test: Induction of apoptosis in human PC3 cells assessed as viable cells at 5 uM after 16 hrs by F2N12S and CYTOX AADvanced double staining-based flow cytometric analysis (reference value: 95%); type: functional; conditions: PC-3, 16 h, read-out: Activity
PC-3 [18] = test: Induction of apoptosis in human PC3 cells assessed as apoptotic cells at 5 uM after 16 hrs by F2N12S and CYTOX AADvanced double staining-based flow cytometric analysis (reference value: 2 to 3%); type: functional
PC-3 [19] = test: Induction of apoptosis in human PC3 cells assessed as necrotic cells at 5 uM after 16 hrs by F2N12S and CYTOX AADvanced double staining-based flow cytometric analysis (reference value: 2 to 3%); type: functional
PC-3 [20] = test: Induction of apoptosis in human PC3 cells assessed as viable cells at 10 uM after 16 hrs by F2N12S and CYTOX AADvanced double staining-based flow cytometric analysis (reference value: 95%); type: functional; conditions: PC-3, 16 h, read-out: Activity
PC-3 [21] = test: Induction of apoptosis in human PC3 cells assessed as apoptotic cells at 10 uM after 16 hrs by F2N12S and CYTOX AADvanced double staining-based flow cytometric analysis (reference value: 2 to 3%); type: functional
PC-3 [22] = test: Induction of apoptosis in human PC3 cells assessed as necrotic cells at 10 uM after 16 hrs by F2N12S and CYTOX AADvanced double staining-based flow cytometric analysis (reference value: 2 to 3%); type: functional
PC-3 [23] = test: Induction of apoptosis in human PC3 cells assessed as viable cells at 20 uM after 16 hrs by F2N12S and CYTOX AADvanced double staining-based flow cytometric analysis (reference value: 95%); type: functional; conditions: PC-3, 16 h, read-out: Activity
PC-3 [24] = test: Induction of apoptosis in human PC3 cells assessed as apoptotic cells at 20 uM after 16 hrs by F2N12S and CYTOX AADvanced double staining-based flow cytometric analysis (reference value: 2 to 3%); type: functional
PC-3 [25] = test: Induction of apoptosis in human PC3 cells assessed as necrotic cells at 20 uM after 16 hrs by F2N12S and CYTOX AADvanced double staining-based flow cytometric analysis (reference value: 2 to 3%); type: functional
PC-3 [26] = test: Induction of apoptosis in human PC3 cells assessed as viable cells at 30 uM after 16 hrs by F2N12S and CYTOX AADvanced double staining-based flow cytometric analysis (reference value: 95%); type: functional; conditions: PC-3, 16 h, read-out: Activity
PC-3 [27] = test: Induction of apoptosis in human PC3 cells assessed as apoptotic cells at 30 uM after 16 hrs by F2N12S and CYTOX AADvanced double staining-based flow cytometric analysis (reference value: 2 to 3%); type: functional
PC-3 [28] = test: Induction of apoptosis in human PC3 cells assessed as necrotic cells at 30 uM after 16 hrs by F2N12S and CYTOX AADvanced double staining-based flow cytometric analysis (reference value: 2 to 3%); type: functional
PC-3 [29] = test: Induction of apoptosis in human PC3 cells assessed as viable cells at 50 uM after 16 hrs by F2N12S and CYTOX AADvanced double staining-based flow cytometric analysis (reference value: 95%); type: functional; conditions: PC-3, 16 h, read-out: Activity
PC-3 [30] = test: Induction of apoptosis in human PC3 cells assessed as apoptotic cells at 50 uM after 16 hrs by F2N12S and CYTOX AADvanced double staining-based flow cytometric analysis (reference value: 2 to 3%); type: functional
PC-3 [31] = test: Induction of apoptosis in human PC3 cells assessed as necrotic cells at 50 uM after 16 hrs by F2N12S and CYTOX AADvanced double staining-based flow cytometric analysis (reference value: 2 to 3%); type: functional
PC-3 [32] = test: Induction of apoptosis in human PC3 cells assessed as viable cells at 100 uM after 16 hrs by F2N12S and CYTOX AADvanced double staining-based flow cytometric analysis (reference value: 95%); type: functional; conditions: PC-3, 16 h, read-out: Activity
PC-3 [33] = test: Induction of apoptosis in human PC3 cells assessed as apoptotic cells at 100 uM after 16 hrs by F2N12S and CYTOX AADvanced double staining-based flow cytometric analysis (reference value: 2 to 3%); type: functional
PC-3 [34] = test: Induction of apoptosis in human PC3 cells assessed as necrotic cells at 100 uM after 16 hrs by F2N12S and CYTOX AADvanced double staining-based flow cytometric analysis (reference value: 2 to 3%); type: functional

For `CCCN(CCC)CCCCOc1c(-c2cc(OC)c(OC)c(OC)c2)oc2ccccc2c1=O`, the IC50 (PC-3 [1]) was 11.6 µM, the IC50 (DU-145) was 35.8 µM and the IC50 (LNCaP) was 16.8 µM.

In the case of `COc1cc(-c2oc3ccccc3c(=O)c2OC(C)C)cc(OC)c1OC`, the IC50 (PC-3 [1]) is reported as 21.2 µM, the IC50 (DU-145) is reported as greater than 50 µM and the IC50 (LNCaP) is reported as 8.8 µM.

In the case of `CCC(C)Oc1c(-c2cc(OC)c(OC)c(OC)c2)oc2ccccc2c1=O` (configuration not stated), the IC50 (PC-3 [1]) is reported as 38.6 µM, the IC50 (DU-145) is reported as greater than 50 µM and the IC50 (LNCaP) is reported as 9.3 µM.

Molecule `CCCCCN(CCCCC)CCCCOc1c(-c2cc(OC)c(OC)c(OC)c2)oc2ccccc2c1=O` has an IC50 (PC-3 [1]) of 7.9 µM, an IC50 (DU-145) of 12.5 µM and an IC50 (LNCaP) of 9.7 µM.

`O=c1c(O)c(-c2ccc(O)c(O)c2)oc2cc(O)ccc12` [FISETIN] showed an IC50 (PC-3 [1]) greater than 50 µM, an IC50 (DU-145) greater than 50 µM and an IC50 (LNCaP) of 34.1 µM.

Work on `CCCN(CCC)CCCCCOc1c(-c2cc(OC)c(OC)c(OC)c2)oc2ccccc2c1=O` yielded an IC50 (PC-3 [1]) of 2.6 µM, an IC50 (DU-145) of 24.2 µM and an IC50 (LNCaP) of 7.6 µM.

`CCCCN(CCCC)CCCCCOc1c(-c2cc(OC)c(OC)c(OC)c2)oc2ccccc2c1=O` was tested, and the IC50 (PC-3 [1]) was 6.8 µM, the IC50 (DU-145) was greater than 50 µM and the IC50 (LNCaP) was 7.8 µM.

In the case of `CCCCCCCOc1c(-c2cc(OC)c(OC)c(OC)c2)oc2ccccc2c1=O`, the IC50 (PC-3 [1]) is reported as greater than 50 µM, the IC50 (DU-145) is reported as greater than 50 µM and the IC50 (LNCaP) is reported as greater than 50 µM.

For `CCCOc1c(-c2cc(OC)c(OC)c(OC)c2)oc2ccccc2c1=O`, the IC50 (PC-3 [1]) was 11.8 µM, the IC50 (DU-145) was 2.8 µM and the IC50 (LNCaP) was 5.7 µM.

Molecule `CCOc1c(-c2cc(OC)c(OC)c(OC)c2)oc2ccccc2c1=O` has an IC50 (PC-3 [1]) of 0.9 µM, an IC50 (DU-145) of 6.2 µM and an IC50 (LNCaP) of 5.4 µM. For the same molecule, the IC50 (PWR-1E) was 8.05 µM, the Activity (PC-3 [2]) was 55.7% and the Activity (PC-3 [3]) was 59%. It also gave an Activity (PC-3 [4]) of 40.8%, an Activity (PC-3 [5]) of 48.6% and an Activity (PC-3 [6]) of 7.7%. For the same molecule, the Activity (PC-3 [7]) was 4.6%, the Activity (PC-3 [8]) was 18.7% and the Activity (PC-3 [9]) was 11.8%. The Activity (PC-3 [10]) was 22.2%, the Activity (PC-3 [11]) was 24.5% and the Activity (PC-3 [12]) was 19.3%. It also gave an Activity (PC-3 [13]) of 17.9%, a viability at 1 µM (PC-3 [14]) of 94% and an Activity (PC-3 [15]) of 3%. The Activity (PC-3 [16]) was 3%, the viability at 5 µM (PC-3 [17]) was 95% and the Activity (PC-3 [18]) was 3%. The Activity (PC-3 [19]) was 3%, the viability at 10 µM (PC-3 [20]) was 95% and the Activity (PC-3 [21]) was 3%. It also gave an Activity (PC-3 [22]) of 3%, a viability at 20 µM (PC-3 [23]) of 93% and an Activity (PC-3 [24]) of 5%. For the same molecule, the Activity (PC-3 [25]) was 5%, the viability at 30 µM (PC-3 [26]) was 94% and the Activity (PC-3 [27]) was 3%. The Activity (PC-3 [28]) was 3%, the viability at 50 µM (PC-3 [29]) was 92% and the Activity (PC-3 [30]) was 5%. For the same molecule, the Activity (PC-3 [31]) was 5%, the viability at 100 µM (PC-3 [32]) was 91% and the Activity (PC-3 [33]) was 6%. It also gave an Activity (PC-3 [34]) of 6%.

`CCCCOc1c(-c2cc(OC)c(OC)c(OC)c2)oc2ccccc2c1=O` showed an IC50 (PC-3 [1]) of 12.8 µM, an IC50 (DU-145) greater than 50 µM and an IC50 (LNCaP) of 8.9 µM.
